Source: PubChem
PAFAH1B3 FP inh: PAFAH1B3 (human) inhibition; Q15102; recombinant PAFAH1B3, FP-rhodamine probe, fluorescence polarization; inhibition, % at 3.39 µM; 340,000 compounds, 0.28% hits;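 active means inhibition above the screen-wide average of all tested compounds plus 3 SD, cut at about 25% in these data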;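 further: 0% = enzyme with DMSO only and 100% = wells lacking PAFAH1B3 protein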
Target sequence (Q15102 whole entry, looked up): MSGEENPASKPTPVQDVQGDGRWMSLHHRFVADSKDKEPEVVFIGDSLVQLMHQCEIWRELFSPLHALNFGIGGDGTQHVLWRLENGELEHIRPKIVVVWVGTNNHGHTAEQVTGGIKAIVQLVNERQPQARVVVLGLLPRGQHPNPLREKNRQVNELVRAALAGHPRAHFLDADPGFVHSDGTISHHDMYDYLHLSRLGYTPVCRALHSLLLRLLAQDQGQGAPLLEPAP
PAFAH1B2 FP inh: PAFAH1B2 (human) inhibition | inhibition, % at 3.39 µM | recombinant PAFAH1B2, FP-rhodamine activity probe, fluorescence polarization | 340,000 compounds, 1.2% hits;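 active means inhibition above the mean of all tested compounds plus 3 SD, cut at about 24% in these data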;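 further: 0% = enzyme with DMSO and 100% = wells lacking PAFAH1B2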
mABHD4 FP: inhibits mouse alpha/beta hydrolase domain 4 | Q8VD66 | purified mABHD4, FP-Rh probe fluorescence polarization | inhibition, % at 8.92 µM | 370,000 compounds, 0.54% hits | AID 720543;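 active means inhibition exceeding the mean over every tested compound plus 3 SD, cut at about 30% in these data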;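 further: 0% = plate median of compound wells and 100% = S159A mutant with DMSO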
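System: mouse ABHD4 enzyme, wild type / Medium: HEPES pH 7.0, NaCl, Pluronic buffer / Reagent: FP-Rh activity-based fluorescent probe / Control set: S159A mutant high control, sample median low control / Detection: fluorescence polarization with parallel and perpendicular emission, 525/598 nm / Schedule: 45 min + 60 min at 25 °C / Compound dosing: 8.92 µM, single dose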
pPAFAH FP inh: inhibitors of human plasma PAF acetylhydrolase (pPAFAH). Q13093. recombinant pPAFAH, FP-rhodamine probe fluorescence polarization. inhibition, % at 3.39 µM. 330,000 compounds, 1.5% hits. AID 463082;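 active means inhibition above the mean inhibition across the screen plus 3 SD, cut at about 25% in these data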;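 further: inhibitors block binding of the rhodamine activity-based probe so polarization drops; 0% = enzyme with DMSO and 100% = wells lacking pPAFAH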
HTRA1 inhibitor: inhibitors of human serine peptidase HTRA1; Q92743; recombinant HTRA1, FP-rhodamine activity-based probe, fluorescence polarization; inhibition, % at 5.96 µM; 340,000 compounds, 0.5% hits; in the data active means inhibition above about 36%;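 further: 0% = enzyme with DMSO and 100% = wells lacking enzyme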
Target sequence (Q92743 whole entry, looked up): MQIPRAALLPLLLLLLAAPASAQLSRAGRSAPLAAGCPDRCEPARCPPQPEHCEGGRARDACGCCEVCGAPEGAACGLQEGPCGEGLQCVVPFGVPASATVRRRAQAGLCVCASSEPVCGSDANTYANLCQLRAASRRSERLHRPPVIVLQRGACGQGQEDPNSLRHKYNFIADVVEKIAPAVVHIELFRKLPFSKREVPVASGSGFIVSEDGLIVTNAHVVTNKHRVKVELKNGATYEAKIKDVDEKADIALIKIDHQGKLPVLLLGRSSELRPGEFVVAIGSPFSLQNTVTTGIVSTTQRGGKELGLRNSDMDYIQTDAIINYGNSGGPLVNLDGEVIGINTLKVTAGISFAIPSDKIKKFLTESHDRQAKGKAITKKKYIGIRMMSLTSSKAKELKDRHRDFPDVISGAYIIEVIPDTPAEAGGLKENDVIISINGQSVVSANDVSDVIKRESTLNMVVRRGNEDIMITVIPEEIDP
PAFAH2 FP inh: inhibitors of human PAFAH2; Q99487; recombinant PAFAH2, FP-rhodamine activity probe, fluorescence polarization; inhibition, % at 3.39 µM; 340,000 compounds, 0.99% hits; AID 492956;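 active means inhibition above the mean over all tested compounds plus 3 SD, cut at about 30% in these data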;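 further: inhibitors block probe labeling of enzyme so polarization drops; 0% = enzyme with DMSO and 100% = wells lacking PAFAH2 protein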
* hit, by the source's call; . = not tested or not shown. Compounds with a hit are over-represented: about 2.8% of the library has one in this group of screens.

SMILES | PAFAH1B3 FP inh | PAFAH1B2 FP inh | mABHD4 FP | pPAFAH FP inh | HTRA1 inhibitor | PAFAH2 FP inh
COc1ccc(C2CC(c3ccccc3)=NN2c2ccc(Cl)c(C(=O)O)c2)cc1 (configuration not stated) | 10 | 1 | 14 | 34* | -16 | 7
CCCCn1c(NC(=O)c2ccco2)c(S(=O)(=O)c2ccc(C)cc2)c2nc3ccccc3nc21 | -5 | 1 | -7 | . | -36 | 4
C[C@@H]1OC(C2CCCCC2)N(C)[C@H]2C[C@H]3c4[nH]c5cccc(-c6ccccc6)c5c4CCN3C[C@@H]12 (some centres not stated) | . | . | 9 | . | . | .
NNC(=O)c1oc2nc(-c3ccco3)cc(-c3ccco3)c2c1N | . | . | 21 | 34* | . | .
C/C(=N\NS(=O)(=O)c1ccccc1)c1cccc(NC(=O)c2cccc(Cl)c2)c1 | 9 | -2 | 1 | 25* | -38 | 0
CCOC(=O)[C@@H]1c2[nH]c3ccccc3c2C[C@@]2(C(=O)OC)C=CCN12 | . | . | -2 | . | . | .
O=C(O)c1ccc(NS(=O)(=O)c2cccc(S(=O)(=O)c3ccc(Cl)c(Cl)c3)c2)cc1 | -2 | 9 | . | 11 | -9 | 73*
Cc1c(O)ccc(/C(Cc2ccc3ccccc3n2)=N\O)c1O | 53* | 29* | -2 | 19 | 19 | 28
Nc1cccc2c(O)cc(S(=O)(=O)O)cc12 | 77* | 71* | . | . | 31 | 67*
CN(C)S(=O)(=O)c1cccc(NC(=S)N/N=C/c2cccc(O)c2)c1 | 5 | 0 | -12 | 2 | -3 | 4
CCc1csc(N2[C@H](CN(CCOC)S(=O)(=O)c3ccccc3[N+](=O)[O-])[C@H](c3ccccc3)[C@@H]2CO)n1 | . | . | 5 | . | . | .
COc1cc(/C=C2\SC(=O)N(Cc3ccc(Cl)cc3)C2=O)cc([N+](=O)[O-])c1O | 19 | 39* | 22 | . | 10 | 49*
O=C(COC(=O)CSc1ccc([N+](=O)[O-])cc1)NCCc1ccccc1 | 5 | 18 | -5 | 6 | 2 | 2
Cc1ccc2nc(Cl)c(-c3ccccc3)cc2c1 | . | . | -5 | 31* | . | .
Cc1cc(Br)ccc1OCC(=O)NNC(=O)C(=O)Nc1ccccc1 | 2 | 27* | -2 | 9 | 0 | 11
C[C@@H]1OCN(C)[C@H]2C[C@H]3c4[nH]c5cccc(-c6ccc7c(c6)OCO7)c5c4CCN3C[C@@H]12 | . | . | 14 | . | . | .
Cc1ccc(C(=O)ON=C2CCN(c3ccc([N+](=O)[O-])cc3)CC2)cc1 | 6 | 3 | -3 | 8 | -10 | 77*
Cc1cccc(Oc2nc(CN3CCOCC3)nc3sc4c(c23)CCCC4)c1 | 2 | 3 | 5 | 31* | -10 | -2
CCc1c(O)nc(SCC(=O)c2ccccc2)n(-c2ccccc2)c1=O | 9 | 1 | 0 | 26* | 8 | 14
OC(c1ccccc1)(c1ccc(F)cc1)C(c1ccccc1)N1CCOCC1 (configuration not stated) | 2 | 33* | . | 0 | -26 | -1
CC(C)Sc1oc(-c2ccco2)nc1S(=O)(=O)c1ccc(F)cc1 | 0 | 3 | 1 | 26* | -12 | 12
O=C(CCc1ccc(S(=O)(=O)N2CCOCC2)cc1)N/N=C/c1ccc(O)c(O)c1O | 13 | 3 | 22 | 28* | 10 | 5
O=C(NCCc1ccccc1F)c1cc2ccccn2n1 | . | . | -2 | . | . | .
O=C(NCCO)C1(C(=O)C2CC2)CC(c2ccccn2)=NO1 (configuration not stated) | . | . | 4 | . | . | .
CN1C2=N[C@H](c3ccccc3Br)CC(=O)N2/C(=C\c2ccccc2)[C@@H]1c1ccccc1 | . | . | -9 | . | . | .
SMILES | PAFAH1B3 FP inh | PAFAH1B2 FP inh | mABHD4 FP | pPAFAH FP inh | HTRA1 inhibitor | PAFAH2 FP inh
CCOc1ccc(OCCC(=O)OCC(=O)NC2CCCCC2)cc1 | 22 | 7 | -2 | 31* | 2 | 7
Cc1csc(=O)n1CCC(=O)OCC(=O)N(CC(C)C)c1c(N)n(Cc2ccccc2)c(=O)[nH]c1=O | 13 | 4 | -7 | 26* | 15 | -5
Cc1ccc(NS(=O)(=O)c2cccc(C(=O)Nc3cc(C)on3)c2)cc1 | 3 | 3 | -6 | 33* | -20 | -5
CC1CN(c2ncnc3c2c(-c2ccccc2)cn3-c2ccc(F)cc2)CC(C)O1 (configuration not stated) | 6 | -2 | -3 | 0 | -18 | 5
CCCc1c(Cc2cccc(F)c2)ncn1CCc1ccccc1OC | . | . | 7 | . | . | .
Cc1cc(Cl)ccc1NC(=O)COC(=O)CCNS(=O)(=O)c1ccccc1 | -1 | 4 | 2 | 34* | 3 | 3
COC(=O)[C@@H](Cc1ccc(O)cc1)NC(=O)[C@H]1CCC(=O)N1C(=O)OCc1ccccc1 | 3 | 1 | -10 | 1 | -1 | 22
O=S(=O)(Nc1ccc(-n2cccc2)cc1)c1ccccc1 | 5 | 5 | -11 | 22 | -17 | 4
Cc1ccccc1Cn1c(NC2CCCC2)nc2c1c(=O)[nH]c(=O)n2C | 3 | 2 | 2 | 33* | 3 | 5
COCCCNc1ncnc2ccc(C)cc12 | 1 | 3 | 10 | 25* | -1 | 4
C=CCNC(=O)NCC1CCN(Cc2ccc(OC)cc2)CC1 | . | . | 8 | . | . | .
Nc1c(C(=O)Nc2ccccc2)sc2nc(N3CCOCC3)c3c(c12)CCCC3 | . | . | 10 | . | -8 | .
CCc1ccccc1NC(=O)C1CCC(=O)N(c2ccc(OC)cc2)C1c1ccc(OC)cc1 (configuration not stated) | . | . | 4 | . | . | .
N#C/C(=C\c1ccc(OCc2ccc(Br)cc2)cc1)C(=O)Nc1cccc(C(=O)O)c1 | -7 | 24* | 0 | 2 | -10 | -31
COc1ccccc1Nc1cc2cc(Br)ccc2c(=O)[nH]1 | 25 | 6 | 11 | 16 | 0 | 13
O=C1/C(=C/c2ccc(F)cc2)SC(=S)N1Nc1ncc(C(F)(F)F)cc1Cl | -6 | -4 | 6 | 9 | -9 | 2
CCN(Cc1cn(Cc2ccccc2)nn1)S(=O)(=O)c1ccccc1Br | . | . | -2 | . | . | .
CCN(CC)C(=O)CC[C@@H]1CC[C@]2(CCCN(Cc3ccccc3)C2)O1 | . | . | -8 | . | . | .
O=C(OCCOc1ccc(Br)cc1)c1ccc(Cl)nc1 | 9 | 26* | 0 | 1 | -23 | 2
Cc1cccn2c(CNCCCn3ncc4ccccc43)c(C(=O)N3CCCCC3)nc12 | 5 | 7 | 6 | 0 | -3 | -3
CNC(=O)C(=O)Nc1nc(C23CC4CC(CC(C4)C2)C3)cs1 | 10 | 26* | -1 | -5 | -2 | 5
CCOc1ccc2oc(C(=O)OCC(=O)NC(=O)NC3CCCC3)c(C)c2c1 | 0 | 3 | -4 | 3 | -3 | 0
Cc1ccc2ccc(C(Nc3ccccc3)c3ccccc3)c(O)c2n1 (configuration not stated) | . | . | -5 | . | . | .
Cc1ccccc1NC(=O)Cc1nc(COC(=O)C(NC(=O)c2ccccc2C)C(C)C)cs1 (configuration not stated) | 3 | 3 | 16 | 10 | -2 | 5
